Source: PubChem (several laboratories)
APOBEC3A inh: inhibitors of human APOBEC3A DNA deaminase; P31941; recombinant A3A, FAM/TAMRA ssDNA deamination fluorescence; inhibition, % at 20 µM; actives 0.41% (n = 330,000);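 active = at least 40% inhibition at 20 µM here, with at most 30% in a related deaminase screen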;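 note: plate controls were A3A with DMSO for no effect and wells lacking A3A enzyme for full effect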
HKDC1 inh: blocks human hexokinase HKDC1 activity. recombinant HKDC1, G6PDH/diaphorase resazurin coupled fluorescence. actives 0.16% (n = 340,000). AID 493160. inhibition, % at 20 µM. Q2TB90;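 active = inhibition above about 35% when tested at 20 µM, limit read from the data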;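 note: plate controls were DMSO wells with enzyme for no effect and DMSO wells lacking enzyme for full effect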
Target sequence (Q2TB90 whole entry, looked up): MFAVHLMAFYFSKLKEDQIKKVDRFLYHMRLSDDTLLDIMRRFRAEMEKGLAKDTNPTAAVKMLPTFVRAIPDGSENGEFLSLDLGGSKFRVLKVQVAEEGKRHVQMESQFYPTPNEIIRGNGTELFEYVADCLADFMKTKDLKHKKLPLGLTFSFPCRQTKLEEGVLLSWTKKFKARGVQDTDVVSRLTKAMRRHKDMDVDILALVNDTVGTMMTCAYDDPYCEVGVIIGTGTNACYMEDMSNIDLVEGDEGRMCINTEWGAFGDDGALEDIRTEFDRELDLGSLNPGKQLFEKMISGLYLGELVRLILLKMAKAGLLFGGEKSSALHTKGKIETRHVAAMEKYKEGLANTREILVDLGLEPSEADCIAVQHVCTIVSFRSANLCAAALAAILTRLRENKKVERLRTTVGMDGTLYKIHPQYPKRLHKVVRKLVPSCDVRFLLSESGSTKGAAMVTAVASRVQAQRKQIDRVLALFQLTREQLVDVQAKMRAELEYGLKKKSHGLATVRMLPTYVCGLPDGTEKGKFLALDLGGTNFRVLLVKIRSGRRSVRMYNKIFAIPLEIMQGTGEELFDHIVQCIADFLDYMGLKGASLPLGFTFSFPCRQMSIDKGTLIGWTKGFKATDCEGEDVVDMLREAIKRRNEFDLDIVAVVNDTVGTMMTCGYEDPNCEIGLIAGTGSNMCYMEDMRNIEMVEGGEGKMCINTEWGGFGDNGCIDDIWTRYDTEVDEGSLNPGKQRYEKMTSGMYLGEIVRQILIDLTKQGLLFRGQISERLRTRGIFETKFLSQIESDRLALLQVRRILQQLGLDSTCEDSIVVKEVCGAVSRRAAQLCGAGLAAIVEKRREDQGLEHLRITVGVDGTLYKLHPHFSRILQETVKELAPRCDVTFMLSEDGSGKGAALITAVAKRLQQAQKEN
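Test system: recombinant HKDC1 (HK5) hexokinase enzyme, produced in-house / Doses: 20 µM test compound, 1% DMSO / Timing: 90 min, room temperature / Detection: G6PDH/diaphorase-coupled fluorescence, 1 mM NADP, 100 µM resazurin, 525/613 nm / Control set: DMSO wells with and without enzyme mix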
PfGluPho inh: PfG6PD (Plasmodium falciparum) enzyme inhibition; PfGluPho enzyme, NADPH resazurin-diaphorase fluorescence; inhibition, % at 20 µM; actives 0.78% (n = 350,000);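 active = inhibition reaching at least a set limit at 20 µM in the primary screen, cut at about 59% in these data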;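 note: 0% = DMSO wells with substrate and 100% = DMSO wells lacking glucose-6-phosphate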
SUMO HTRF inh: blocks human SUMOylation mediated by UBC9. AID 2006. inhibition, % at 35 µM. actives 0.36% (n = 290,000). HTRF SUMOylation assay, SAE1/SAE2 + UBC9, in vitro; in the data active = inhibition above about 50%, passing the limit was not always enough; inconclusive = no clear call, values can overlap the other calls
A3G deaminase: blocks human APOBEC3G single-stranded DNA deamination; actives 0.28% (n = 330,000); inhibition, % at 20 µM; recombinant A3G, ssDNA deamination FAM/TAMRA fluorescence;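 active = inhibition of at least 40% at 20 µM, with no more than 30% in the related APOBEC3A deaminase screen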;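 note: plate controls were DMSO wells with A3G for no effect and wells lacking A3G enzyme for full effect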
M18AAP inhibitor: PfM18AAP enzyme inhibition; recombinant PfM18AAP, H-Glu-NHMec fluorogenic cleavage; inhibition, % at 7.35 µM; actives 1.2% (n = 290,000);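 active = inhibition above the campaign mean inhibition over all tested compounds plus 3 SD, cut at about 28% in these data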;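 note: 0% = plate median of test compound wells and 100% = 2 mM ZnCl2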
HKDC1 act conf2: confirmation of human HKDC1 activators | shares compounds with HKDC1 inh | recombinant HKDC1, G6PDH/diaphorase resazurin fluorescence; hits give low values | inhibition, % at 20 µM | actives 14% (n = 740);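 active = inhibition at or below a set negative limit, negative inhibition meaning the enzyme was activated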
Numbers without * were called inactive; ? = inconclusive; / = not tested or not shown. This is a sample that favours compounds with a hit; in the whole collection about 2.4% have one here.

SMILES | APOBEC3A inh | HKDC1 inh | PfGluPho inh | SUMO HTRF inh | A3G deaminase | M18AAP inhibitor | HKDC1 act conf2
CCNc1ccc(Br)cc(C(=O)/C=C/c2c(Cl)cccc2Cl)c1=O | 23.9 | 37.3* | 28.6 | 15.1 | 15.8 | 17.6 | -3.0
CSc1nc(N(C)CCO)c2sc3nc(-c4ccco4)c4c(c3c2n1)CCC4 | 95.8 | 47.0* | 10.9 | 39.4 | 89.5 | -38.6 | -18.4
C=CCN(CC=C)Cc1c(O)ccc2c1oc(=O)c1ccccc12 | 0.3 | 33.5 | 30.4 | / | -9.6 | 20.2 | 22.9
O=S(=O)(O)c1cc(O)c2ccc(Nc3ccccc3)cc2c1 | / | 49.9* | 15.3 | / | / | / | 15.8
COc1cc(-c2nnc(CSc3nnc(Nc4ccc(C(C)C)cc4)s3)o2)cc(OC)c1OC | 5.7 | -5.7 | 17.0 | -7.8 | 2.3 | 2.9 | /
O=C(C[n+]1ccc(C(=O)c2ccccc2)cc1)Nc1ccc(C(F)(F)F)cc1 | -2.7 | -0.6 | 5.1 | 7.9 | -5.5 | -5.6 | /
COc1ccc(N(CC(=O)NCCSC2CCCCC2)S(=O)(=O)c2ccccc2)c(OC)c1 | -5.3 | / | / | 5.2 | -4.3 | 1.4 | /
Nc1cc2sc(-c3ccc(C(=O)O)cc3)nc2cc1Cl | -3.1 | 3.8 | -3.3 | 35.5 | -4.1 | -6.2 | /
O=S(=O)(O)c1ccc(O)c2cc(Nc3ccccc3)ccc12 | / | 64.6* | 39.2 | / | / | / | 44.1
COc1cc(C(=O)Nc2ccc3nc4n(c(=O)c3c2)CCCC4)ccc1Br | -4.0 | 0.0 | -3.3 | 11.7 | -6.7 | -2.6 | /
O=C(N/N=C/c1ccc(O)c2ncccc12)c1cccc(Br)c1 | -4.4 | -35.9 | -1.3 | 56.7 | -7.9 | 5.5 | -17.6
Cc1ccc(-n2c3nc(=O)[nH]c(=O)c-3cc3cc([N+](=O)[O-])ccc32)cc1 | 3.2 | 49.4* | 38.4 | -1.8 | 0.7 | 20.7 | 56.2
CCOC(=O)c1ccc(N=C2C(=S)N(c3ccc(C(=O)OCC)cc3)C(=N)N2/N=C/c2ccccc2)cc1 | 1.7 | -136.4 | 28.8 | -3.8 | 1.3 | -3.5 | -33.8
Cc1[nH]c2ccccc2c1-c1csc(NC(=O)CN2CCOCC2)n1 | 8.2 | -2.6 | -4.0 | 6.1 | 8.2 | 5.5 | /
Cc1ccc(N(CC(=O)NCc2ccccc2)C(=O)c2csnn2)cc1 | -3.9 | -6.2 | -5.2 | 23.5 | -3.1 | -5.6 | /
COc1cc(-c2ccc(Nc3ccccc3C(=O)O)c(OC)c2)ccc1Nc1ccccc1C(=O)O | 12.2 | 42.3* | 1.2 | ? | 10.9 | 10.9 | -5.8
CN(C)S(=O)(=O)c1ccc(C(=O)N(c2ccccn2)c2ccccn2)cc1 | -1.6 | -13.3 | -5.1 | -9.0 | -4.3 | -17.2 | /
COc1ccc([C@@H]2C[C@H](c3ccccc3)Oc3cc(OC)c(OC)c(OC)c32)cc1 | -0.9 | 36.7* | 17.7 | -10.0 | 11.9 | / | -0.5
CC1=NNC(=O)/C1=C\c1cn(-c2ccccc2)nc1-c1ccc(Cl)cc1 | -0.8 | 37.2* | -2.4 | -105.3 | -8.0 | 27.0 | 1.8
CCOC(=O)CN1C(=O)S/C(=C\c2ccc(-c3cccc(C(=O)O)c3C)o2)C1=O | 5.9 | 3.5 | 16.4 | / | -5.0 | / | /
Cn1c(=O)[nH]c(=O)c2c1nc(CN1CCN(c3ccc(F)cc3)CC1)n2CCN1CCOCC1 | 2.8 | -2.7 | -8.5 | 1.7 | 0.6 | 12.7 | /
CC(C)C(C(=O)O)N1C(=O)/C(=C/C=C/c2ccco2)SC1=S (stereo unspecified) | 99.2 | 50.5* | 32.1 | 75.5* | 93.1 | 16.2 | 19.0
C=CCOc1ccc(/C=C2\C(=N)N3N=C(S(=O)(=O)CC)SC3=NC2=O)cc1OC | -4.8 | 16.6 | -40.6 | -2.2 | -8.6 | 0.0 | /
Cn1c(SCc2ccccc2)nc(N)c(N=O)c1=O | -1.1 | -0.7 | 19.8 | / | -8.3 | / | /
CC(C)Nc1nnc(SCC(=O)Nc2ccc3c(c2)C(=O)c2ccccc2C3=O)s1 | / | 43.1* | 36.4 | 19.8 | / | -2.7 | 53.5
SMILES | APOBEC3A inh | HKDC1 inh | PfGluPho inh | SUMO HTRF inh | A3G deaminase | M18AAP inhibitor | HKDC1 act conf2
COc1ccc(NC(=O)c2ccc3c(c2)C(=O)N(CC2CCCO2)C3=O)c(OC)c1 (stereo unspecified) | -3.7 | -3.1 | -13.7 | 14.1 | -13.0 | -8.1 | /
CNC(=O)C1CN(C(=O)c2nn(Cc3ccccc3)c(=O)c3ccccc23)c2ccccc2O1 (stereo unspecified) | / | / | 19.4 | / | / | / | /
CCOC(=O)c1ccc(S(=O)(=O)Nc2cc(C(C)(C)C)no2)cc1 | -1.1 | -2.8 | -24.7 | 4.6 | -4.9 | 2.3 | /
C#CCOCCOCCOCCNc1nc(N2CCN(C(=O)C([C@@H](C)O)n3cc([C@@H](N)CCCCN)nn3)CC2)nc(N2CCN(C(=O)[C@H](CCCN=C(N)N)n3cc(C(N)[C@@H](C)CC)nn3)CC2)n1 (stereo partly specified) | 4.8 | -5.0 | 15.1 | / | -5.7 | / | /
O=C(N/N=C/c1ccc(-c2ccc(S(=O)(=O)Nc3ncccn3)cc2)o1)c1cc2ccccc2cc1O | 21.3 | 33.4 | -52.6 | / | 38.5 | 21.3 | -22.2
COC(=O)c1sc2ncccc2c1OCc1ccccc1Cl | -2.4 | 3.4 | 7.2 | 26.2 | -3.1 | -2.8 | /
CCOc1ccccc1OCC(=O)NC1CCCCC1 | 3.7 | 3.3 | -13.5 | 13.1 | -0.6 | -3.8 | /
Cc1onc(-c2ccccc2)c1C(=O)NNC(=S)NC(=O)/C=C/c1cccs1 | 1.9 | -57.2 | -44.2 | -84.5 | 1.2 | 9.5 | -23.2
CCOC(=O)c1ccc(NC2=CC(=O)C(=O)c3ccccc32)cc1 | -2.9 | 33.2 | 46.4 | 26.6 | -4.3 | -0.2 | 27.6
C/C(=N\Nc1ccc(Cl)cc1)c1ccccn1 | 1.1 | -3.1 | 41.0 | 4.3 | 13.6 | -26.2 | /
CCCCCc1cc(=O)[nH]c(=S)[nH]1 | -2.8 | -7.9 | -1.4 | 4.3 | -5.6 | 7.0 | /
COC(=O)CCC(=O)OC1(C)C(=O)C2=CN(Cc3ccc4c(c3)OCO4)C(c3ccc(OC)cc3)=CC2=C(Br)C1=O (stereo unspecified) | -8.0 | 39.9* | 66.9* | / | -11.2 | / | -5.4
Cc1cc2cc(CCNC(=O)c3ccc(S(=O)(=O)N4CCCC4)cc3)c(=O)[nH]c2cc1C | -2.7 | 41.4* | -9.7 | -15.1 | -3.8 | 11.5 | 53.2
CC1C/C(=C\c2cccnc2)C(=O)/C(=C/c2cccnc2)C1 (stereo unspecified) | / | 40.1* | 4.3 | -1.6 | / | 6.5 | 22.9
CN1CCC(N(C)C(=O)Cc2ccccc2[N+](=O)[O-])CC1 | -1.0 | -2.3 | 1.6 | -2.9 | -7.3 | 4.6 | /
Cc1cc(C)c(S(=O)(=O)/N=C2\C=C(Nc3ccc(C(=O)O)cc3)C(=O)c3ccccc32)c(C)c1 | 11.1 | 40.7* | 56.7 | 47.3 | -0.4 | -3.6 | 39.5
CCN(CC)S(=O)(=O)c1cccc(NC(=O)CCNC(=O)c2ccccc2Cl)c1 | 0.1 | -3.2 | -7.8 | 5.7 | -9.0 | -8.1 | /
Cc1cccc(NC(=O)CSc2nnc(CSc3nc(C)cc(C)n3)o2)c1 | -1.9 | -3.8 | 7.7 | -7.9 | -3.3 | 1.5 | /
CCc1ccc(NC(=O)CSc2nnc(CNC(=O)c3ccc(OC)cc3)o2)cc1 | -5.9 | -5.6 | 4.0 | 12.1 | -6.9 | -2.1 | /
CCCCOc1ccc(C(=O)NCC(=O)NCC(c2ccc(OC)cc2)N2CCOCC2)cc1 (stereo unspecified) | -4.3 | -6.2 | -7.8 | / | -0.8 | / | /
COc1ccc(NC(=O)CSc2ccc(-c3cccnc3)nn2)cc1 | 1.1 | 8.1 | 21.7 | 2.6 | -3.9 | -4.2 | /
Cc1ccc(NC(=O)CN2C(=O)S/C(=C\c3ccc(-c4cccc(C(=O)O)c4C)o3)C2=O)cc1C | / | 32.6 | -12.8 | / | / | -1.7 | -25.5
CCOC(=O)c1cc(NC(=O)c2ccoc2C)cc(C(=O)OCC)c1 | 2.3 | 18.2 | 17.6 | -3.2 | -3.0 | -8.1 | /
